Results on two substances are retold here after article PMC2697266 (Nature, 2009).

Series [1] concerns JARID1APHD1 (the first PHD finger of JARID1A). Put plainly: Biotinylated histone peptide pull-down, JARID1APHD1. It is filed as binding, human. Conditions: 50mM Tris pH 7.5, 150mM NaCl; qualitative. The method in brief: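 Biotinylated histone peptides were bound to recombinant PHD protein and captured on avidin beads. Beads were washed extensively in 50mM Tris pH 7.5, 150mM NaCl (250mM for stringent washes), 0.05% NP-40, 0.3mg/ml BSA and 1mM DTT; bound protein was then assessed.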

Series [2] in a line: 15N NMR relaxation, rotational correlation time. The format is physicochemical. The note with it: 15N R2/R1 ratios, pH 7.0, 25°C; estimated. The method in brief: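 0.2-0.5 mM uniformly 15N-labeled JARID1A PHD3 (bacterial His6-SUMO fusion, cleaved, purified by Ni-NTA and gel filtration), free or with unlabeled H3 1-9 K4me3 peptide. R1 and R2 measured with standard pulse sequences at 25°C, 800 MHz with cryoprobe; correlation time estimated from R2/R1 ratios.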

Consider “H3K4me0: unmodified H3K4 histone peptide”, for which the “interaction with JARID1APHD1 in peptide pull-down” value in series [1] was “interacted”.

Regarding “JARID1APHD3: C-terminal PHD finger of JARID1A (amino acids 1601-1660) (EESDDENAVCAAQNCQRPCKDKVDWVQCDGGCDEWFHQVCVGVSPEMAENEDYICINCAK; left off: GST, end not stated, kept)”, the rotational correlation time in series [2] is on record as 3.5 ns.
